# Laboratory results from ChEMBL document CHEMBL4190306, “Synthesis and structure-activity relationship study of novel 3-heteroarylcoumarins based on pyridazine scaffold as selective MAO-B inhibitors” (Eur J Med Chem, 2017).
# Molecular target: T1, Amine oxidase [flavin-containing] A (Homo sapiens, UniProt P21397)
# T1 sequence (P21397 whole entry): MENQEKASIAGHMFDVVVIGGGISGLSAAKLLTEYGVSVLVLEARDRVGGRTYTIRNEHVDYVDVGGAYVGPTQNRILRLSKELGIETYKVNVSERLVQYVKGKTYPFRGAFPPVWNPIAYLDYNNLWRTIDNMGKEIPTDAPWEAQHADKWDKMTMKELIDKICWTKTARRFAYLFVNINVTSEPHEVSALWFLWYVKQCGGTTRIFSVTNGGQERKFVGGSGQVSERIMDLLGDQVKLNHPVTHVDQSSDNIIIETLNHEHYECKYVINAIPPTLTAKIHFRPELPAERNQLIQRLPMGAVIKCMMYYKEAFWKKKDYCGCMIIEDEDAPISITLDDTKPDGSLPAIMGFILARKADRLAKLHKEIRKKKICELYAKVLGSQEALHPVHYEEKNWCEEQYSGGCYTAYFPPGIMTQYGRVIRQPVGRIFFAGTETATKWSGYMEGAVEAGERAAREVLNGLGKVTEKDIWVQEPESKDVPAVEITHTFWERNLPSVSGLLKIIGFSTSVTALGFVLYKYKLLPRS
# Experiment: Inhibition of human recombinant MAO-A expressed in baculovirus infected BTI-TN5B1-4 cells using p-tyramine as substrate assessed as reduction in H2O2 production at 100 uM preincubated for 15 mins followed by substrate addition measured after 15 mins by Amplex red dye based fluorescence assay
# Details: 0.25 h; call rule not given here
# Method in brief: (§1)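 Microsomal hMAO-A (1.1 µg protein) or hMAO-B (7.5 µg protein) from baculovirus-infected insect cells was used, with each amount adjusted to an oxidation rate of 165±2 pmol p-tyramine/min. Enzyme and test drug in 0.5M sodium phosphate pH 7.4 were pre-incubated 15 min at 37 °C. The reaction was started with final 200 µM Amplex Red, 1 U/mL HRP and 1 mM p-tyramine. Resorufin fluorescence (ex 545/em 590 nm) was followed for 15 min at 37 °C, background without enzyme was subtracted, and controls received vehicle.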
row,inhibition (INH),SMILES
1,Not Active,Cc1ccc2cc(-c3ccc(Br)nn3)c(=O)oc2c1
2,Not Active,COc1ccc(-c2cc3cccc(OC)c3oc2=O)nn1
3,Not Active,COc1ccc2oc(=O)c(-c3ccc(Cl)nn3)cc2c1
4,Not Active,Cc1cccc2cc(-c3ccc(Br)nn3)c(=O)oc12
5,Not Active,COc1ccc(-c2cc3ccc(C)cc3oc2=O)nn1
6,Not Active,COc1ccc(-c2cc3cccc(C)c3oc2=O)nn1
7,Not Active,COc1ccc(-c2cc3cc(C)ccc3oc2=O)nn1
8,Not Active,Cc1ccc2oc(=O)c(-c3ccc(Br)nn3)cc2c1
9,Not Active,COc1cccc2cc(-c3ccc(Cl)nn3)c(=O)oc12
10,Not Active,COc1ccc2oc(=O)c(-c3ccc(Br)nn3)cc2c1
11,Not Active,COc1ccc2cc(-c3ccc(Cl)nn3)c(=O)oc2c1
12,Not Active,Cc1ccc2cc(-c3ccc(Cl)nn3)c(=O)oc2c1
13,Not Active,Cc1cccc2cc(-c3ccc(Cl)nn3)c(=O)oc12
14,Not Active,COc1ccc2cc(-c3ccc(Br)nn3)c(=O)oc2c1
15,Not Active,COc1cccc2cc(-c3ccc(Br)nn3)c(=O)oc12
16,Not Active,Cc1ccc2oc(=O)c(-c3ccc(Cl)nn3)cc2c1
17,Not Active,COc1ccc2oc(=O)c(-c3ccc(OC)nn3)cc2c1
18,Not Active,COc1ccc2cc(-c3ccc(OC)nn3)c(=O)oc2c1

# Molecular target: T2, Amine oxidase [flavin-containing] B (Homo sapiens, UniProt P27338)
# T2 sequence (P27338 whole entry): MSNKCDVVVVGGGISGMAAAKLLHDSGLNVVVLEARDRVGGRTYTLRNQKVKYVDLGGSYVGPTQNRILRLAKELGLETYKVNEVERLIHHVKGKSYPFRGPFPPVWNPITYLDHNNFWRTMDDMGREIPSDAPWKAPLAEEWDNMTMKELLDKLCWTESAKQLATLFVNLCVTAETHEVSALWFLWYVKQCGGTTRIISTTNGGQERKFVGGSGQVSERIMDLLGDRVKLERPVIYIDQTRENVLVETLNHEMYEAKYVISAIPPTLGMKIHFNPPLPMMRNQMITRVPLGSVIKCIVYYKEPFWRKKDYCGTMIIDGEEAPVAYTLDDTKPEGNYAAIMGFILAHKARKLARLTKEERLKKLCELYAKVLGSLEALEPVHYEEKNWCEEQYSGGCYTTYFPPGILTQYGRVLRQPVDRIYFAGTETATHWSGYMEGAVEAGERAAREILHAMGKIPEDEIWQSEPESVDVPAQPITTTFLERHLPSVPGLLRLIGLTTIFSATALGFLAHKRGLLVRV
# Experiment: Inhibition of human recombinant MAO-B expressed in baculovirus infected BTI-TN5B1-4 cells using p-tyramine as substrate assessed as reduction in H2O2 production preincubated for 15 mins followed by substrate addition measured after 15 mins by Amplex red dye based fluorescence assay
# Type: cell-based
# Details: not given
row,IC50,SMILES
1,0.75 µM,Cc1ccc2cc(-c3ccc(Br)nn3)c(=O)oc2c1
2,8.8 µM,COc1ccc2oc(=O)c(-c3ccc(Cl)nn3)cc2c1
3,2.64 µM,Cc1cccc2cc(-c3ccc(Br)nn3)c(=O)oc12
4,13.5 µM,COc1ccc(-c2cc3ccc(C)cc3oc2=O)nn1
5,5.35 µM,COc1ccc(-c2cc3cccc(C)c3oc2=O)nn1
6,17.6 µM,COc1ccc(-c2cc3cc(C)ccc3oc2=O)nn1
7,2.16 µM,Cc1ccc2oc(=O)c(-c3ccc(Br)nn3)cc2c1
8,30.1 µM,COc1cccc2cc(-c3ccc(Cl)nn3)c(=O)oc12
9,0.56 µM,COc1ccc2oc(=O)c(-c3ccc(Br)nn3)cc2c1
10,19.2 µM,COc1ccc2cc(-c3ccc(Cl)nn3)c(=O)oc2c1
11,2.51 µM,Cc1ccc2cc(-c3ccc(Cl)nn3)c(=O)oc2c1
12,22.7 µM,Cc1cccc2cc(-c3ccc(Cl)nn3)c(=O)oc12
13,3.05 µM,COc1ccc2cc(-c3ccc(Br)nn3)c(=O)oc2c1
14,12.8 µM,COc1cccc2cc(-c3ccc(Br)nn3)c(=O)oc12
15,13.5 µM,Cc1ccc2oc(=O)c(-c3ccc(Cl)nn3)cc2c1
16,11.1 µM,COc1ccc2oc(=O)c(-c3ccc(OC)nn3)cc2c1

# Molecular target: T2, Amine oxidase [flavin-containing] B
# Experiment: (§2) Inhibition of human recombinant MAO-B expressed in baculovirus infected BTI-TN5B1-4 cells using p-tyramine as substrate assessed as reduction in H2O2 production at 100 uM preincubated for 15 mins followed by substrate addition measured after 15 mins by Amplex red dye based fluorescence assay
# Details: 0.25 h
# Method in brief: as §1
row,inhibition (INH),SMILES
1,Not Active,COc1ccc(-c2cc3cccc(OC)c3oc2=O)nn1

# Molecular target: T2, Amine oxidase [flavin-containing] B
# Experiment: as §2, with “assay relative to control” for “assay”
# Details: 0.25 h
row,inhibition at 100 µM,SMILES
1,45 to 50%,COc1ccc2cc(-c3ccc(OC)nn3)c(=O)oc2c1

# Species: Homo sapiens
# Experiment: Selectivity index, ratio of IC50 for human recombinant MAO-A expressed in baculovirus infected BTI-TN5B1-4 cells to IC50 for human recombinant MAO-B expressed in baculovirus infected BTI-TN5B1-4 cells
# Details: not given
# Method in brief: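 IC50 values for hMAO-A and hMAO-B were obtained in the same p-tyramine/Amplex Red assay (15 min pre-incubation, 37 °C, 15 min fluorescence read). Each IC50 came from linear least-squares regression of % inhibition versus log molar concentration, using 4–6 concentrations giving 20–80% inhibition. Selectivity was taken as IC50(MAO-A)/IC50(MAO-B).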
row,SMILES,Ratio IC50
1,Cc1ccc2cc(-c3ccc(Br)nn3)c(=O)oc2c1,> 133
2,COc1ccc2oc(=O)c(-c3ccc(Cl)nn3)cc2c1,> 11.4
3,Cc1cccc2cc(-c3ccc(Br)nn3)c(=O)oc12,> 37.9
4,COc1ccc(-c2cc3ccc(C)cc3oc2=O)nn1,> 7.4
5,COc1ccc(-c2cc3cccc(C)c3oc2=O)nn1,> 18.7
6,COc1ccc(-c2cc3cc(C)ccc3oc2=O)nn1,> 5.7
7,Cc1ccc2oc(=O)c(-c3ccc(Br)nn3)cc2c1,> 46.3
8,COc1cccc2cc(-c3ccc(Cl)nn3)c(=O)oc12,> 3.3
9,COc1ccc2oc(=O)c(-c3ccc(Br)nn3)cc2c1,> 179
10,COc1ccc2cc(-c3ccc(Cl)nn3)c(=O)oc2c1,> 5.2
11,Cc1ccc2cc(-c3ccc(Cl)nn3)c(=O)oc2c1,> 39.8
12,Cc1cccc2cc(-c3ccc(Cl)nn3)c(=O)oc12,> 4.4
13,COc1ccc2cc(-c3ccc(Br)nn3)c(=O)oc2c1,> 32.8
14,COc1cccc2cc(-c3ccc(Br)nn3)c(=O)oc12,> 7.8
15,Cc1ccc2oc(=O)c(-c3ccc(Cl)nn3)cc2c1,> 7.4
16,COc1ccc2oc(=O)c(-c3ccc(OC)nn3)cc2c1,> 9

# System: SH-SY5Y
# Experiment: Cytotoxicity against human SH-SY5Y cells at 20 uM after 24 hrs by MTT assay
# Type: cell-based
# Details: not given
# Method in brief: (§3)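 SH-SY5Y neuroblastoma cells were seeded at 1.10⁶/mL and incubated overnight. Compounds in DMSO (1%) were added, with 1% DMSO-treated cells as negative control, for 24 h. MTT solution (5 mg/ml in PBS, 10%) was then added for 2 h at 37 °C, and the crystals were dissolved in DMSO. A540 was read, and viability was taken as % of negative-control absorbance.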
row,SMILES,Activity
1,COc1ccc(-c2cc3cccc(OC)c3oc2=O)nn1,Toxic

# System: SH-SY5Y
# Experiment: Cytotoxicity against human SH-SY5Y cells at 10 uM after 24 hrs by MTT assay
# Type: cell-based
# Details: not given
# Method in brief: as §3
row,SMILES,Activity
1,Cc1ccc2cc(-c3ccc(Br)nn3)c(=O)oc2c1,Non-Toxic
2,COc1ccc(-c2cc3cccc(OC)c3oc2=O)nn1,Non-Toxic
3,COc1ccc2oc(=O)c(-c3ccc(Cl)nn3)cc2c1,Non-Toxic
4,Cc1cccc2cc(-c3ccc(Br)nn3)c(=O)oc12,Non-Toxic
5,COc1ccc(-c2cc3ccc(C)cc3oc2=O)nn1,Non-Toxic
6,COc1ccc(-c2cc3cccc(C)c3oc2=O)nn1,Non-Toxic
7,COc1ccc(-c2cc3cc(C)ccc3oc2=O)nn1,Non-Toxic
8,Cc1ccc2oc(=O)c(-c3ccc(Br)nn3)cc2c1,Non-Toxic
9,COc1cccc2cc(-c3ccc(Cl)nn3)c(=O)oc12,Non-Toxic
10,COc1ccc2oc(=O)c(-c3ccc(Br)nn3)cc2c1,Non-Toxic
11,COc1ccc2cc(-c3ccc(Cl)nn3)c(=O)oc2c1,Non-Toxic
12,Cc1ccc2cc(-c3ccc(Cl)nn3)c(=O)oc2c1,Non-Toxic
13,Cc1cccc2cc(-c3ccc(Cl)nn3)c(=O)oc12,Non-Toxic
14,COc1ccc2cc(-c3ccc(Br)nn3)c(=O)oc2c1,Non-Toxic
15,COc1cccc2cc(-c3ccc(Br)nn3)c(=O)oc12,Non-Toxic
16,Cc1ccc2oc(=O)c(-c3ccc(Cl)nn3)cc2c1,Non-Toxic
17,COc1ccc2oc(=O)c(-c3ccc(OC)nn3)cc2c1,Non-Toxic
18,COc1ccc2cc(-c3ccc(OC)nn3)c(=O)oc2c1,Non-Toxic
